Assay results from different studies.
Lines come from different studies, so protocols differ.
Observed: enzyme activity
Mode: inhibitor
INSR phosphorylated: Insulin receptor, phosphorylated (INSR, Homo sapiens, UniProt P06213)
INSR: Insulin receptor (INSR, Homo sapiens, UniProt P06213)

Compound | target | assay | conditions | remaining activity [%]
CCN(CC)c1ccc(C2=NNC(=O)CC2C)cc1[N+](=O)[O-] (stereo not drawn) | INSR phosphorylated | – | 10 µM | 95
Cc1cnc(NC2CCOCC2)nc1-n1cnc(C(=O)NC(CN)c2cc(F)cc(Cl)c2)c1 (stereo not drawn) | INSR phosphorylated | radiometric | 1 µM | 104
O=C(Nc1cnn(-c2csc(C(=O)NC3COC3)c2)c1)Nc1ccccc1Cl | INSR | – | 5 µM | 98.4
COc1cc(Nc2cnc(C#N)c(O[C@H](C)CN(C)C)n2)ncc1-c1cnn(C)c1 | INSR | radiometric | 10 µM | 84
CCCOc1ccc(OC)c(F)c1C(=O)c1ccc(C(=O)N[C@@H]2CNC[C@H]2NC(=O)c2ccc3[nH]ncc3c2)cc1 | INSR phosphorylated | – | 10 µM | 98
COc1cc(Cl)c(C(=O)N[C@@H](CN[C@H]2CC[C@@H](N)CC2)Cc2ccc(C#N)cc2)cc1-c1ccc(CN[C@H](C)c2ccc(C)cc2)o1 | INSR | – | 1 µM | 97
CC(C)(O)[C@H]1CC[C@H](Nc2ccc3ncc(-c4cccc(C(F)(F)F)c4)n3n2)CC1 | INSR | – | 1 µM | 102
Nc1nc(Nc2ccccc2)sc1C(=O)c1c(F)cccc1F | INSR | – | 10 µM | 88
Cn1c(=O)n(-c2ccc(C(C)(C)C#N)cc2)c2c3cc(-c4cnc5ccccc5c4)ccc3ncc21 | INSR | – | 10 µM | 99
Cc1[nH]c(/C=C2\C(=O)Nc3ccc(F)cc32)c(C)c1C(=O)N[C@H]1CCN(C(=O)N(C)C)C1 | INSR | – | 0.1 µM | 132
CC(C)(C)c1nc(-c2cccc(NS(=O)(=O)c3c(F)cccc3F)c2F)c(-c2ccnc(N)n2)s1 | INSR | radiometric | 1 µM | 108
FC(F)c1nc2ccccc2n1-c1nc(N2CCOCC2)nc(N2CCOCC2)n1 | INSR | – | 10 µM | 104
